The source of these data is ChEMBL document CHEMBL3612047, “Synthesis, antiproliferative activity and possible mechanism of action of novel 2-acetamidobenzamides bearing the 2-phenoxy functionality” (Bioorg Med Chem, 2015).

For assay [1], the system named is K562. Nature of the assay: Growth inhibition of human K562 cells at 10 uM incubated for 24 hrs by trypan blue dye exclusion assay. The assay is classed as functional. As to conditions: K562, 24 h, read-out: GI. The method, boiled down:
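K562 cells in medium with 5% FBS at 37 °C, 5% CO₂. About 2 × 10⁵ cells/mL cultured 24 h, then compound added at 10 μM. After 24 h exposure, cells counted by hemocytometer and viability scored by trypan blue exclusion, reported as percent growth inhibition.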

Assay [2] can be described thus: Cytotoxicity against human HuDe cells incubated for 72 hrs by MTT assay. The assay is classed as cell-based. The procedure, abridged:
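HuDe primary culture from human epidermis, seeded at 2 × 10⁴ cells/mL. Test drugs at different concentrations, or 0.1% DMSO, added 24 h after seeding, with 72 h exposure. MTT (5 mg/mL in PBS) then applied for 3 h at 37 °C. Formazan solubilized with isopropanol/triton X-100/HCl and read at 570 nm with 690 nm blank.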

Assay [3] relates to K562. Nature of the assay: Selectivity index, ratio of IC50 for human HuDe cells to IC50 human K562 cells. The method, boiled down: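 Index taken as the ratio of HuDe to K562 IC₅₀. For K562: about 2 × 10⁵ cells/mL, compounds added at graded concentrations, viable count by trypan blue exclusion with a hemocytometer after 24 h. For HuDe primary epidermal cells: 2 × 10⁴ cells/mL, drugs or 0.1% DMSO added 24 h after seeding, MTT read at 570 nm (690 nm blank) after 72 h.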

The subject of assay [4] is K562. Nature of the assay: Growth inhibition of human K562 cells incubated for 24 hrs by trypan blue dye exclusion assay. Format: functional, cell-based. As to conditions: K562, 24 h. The procedure, abridged: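 K562 cells, about 2 × 10⁵ cells/mL, precultured 24 h, then exposed 24 h to a range of compound concentrations. Viable cells counted by hemocytometer with trypan blue exclusion to derive IC₅₀.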

Assay [5] in a line: Growth inhibition of human NCI60 cells assessed as cell growth level at 10 uM by NCI standard protocol based method. Format: functional. Also noted: scale not given: the % may be the effect or the level left. The method, boiled down: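 NCI 60-cell-line screen (leukemia, lung, colon, melanoma, renal, ovarian, brain, breast, prostate) run to the NCI standard protocol. Single high dose of 10⁻⁵ M, read as growth percent. Mean graph midpoint is the arithmetic mean over all lines tested.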

Molecules are shown by their SMILES.

`Cc1ccccc1OCC(=O)Nc1ccccc1C(N)=O`: the inhibition of growth at 10 µM in the assay with K562 [1] amounted to 19.7%. As usually defined, the IC50 is the concentration at which inhibition is half-maximal. Regarding `Cc1ccc(NC(=O)COc2ccccc2)c(C(N)=O)c1`, the IC50 is 99.3 µM in assay [2] and 4.7 µM with K562 [4]. Moreover, the “Ratio IC50” value in the assay with K562 [3] stood at 21.13. Also, the inhibition of growth at 10 µM with K562 [1] stood at 72%. On to `Cc1ccc(OCC(=O)Nc2ccccc2C(N)=O)cc1`, for which, in the assay on K562 [1], the inhibition of growth at 10 µM is < 10%.

With `Cc1ccc(NC(=O)COc2cccc(Cl)c2Cl)c(C(N)=O)c1`, the inhibition of growth at 10 µM in the assay with K562 [1] turned out to be 30.8%. For `COc1cc2c(c(OC)c1OC)-c1ccc(OC)c(=O)cc1[C@@H](NC(C)=O)CC2` [COLCHICINE], in the assay on K562 [1], the inhibition of growth at 10 µM worked out at 63.6%. `NC(=O)c1cccc(NC(=O)COc2ccccc2)c1`: the inhibition of growth at 10 µM in the assay with K562 [1] is < 10%.

With `Cc1ccc(OCC(=O)Nc2ccc(I)cc2C(N)=O)cc1`, the results for the half-maximal inhibitory concentration (IC50) (in assay [2]; with K562 [4]) were 356 µM and 10 µM, respectively. Moreover, the “Ratio IC50” value in the assay on K562 [3] is 35.57. The inhibition of growth at 10 µM in the assay with K562 [1] was 49.8%. For the compound `NC(=O)c1ccccc1NC(=O)COc1ccc(Cl)cc1Cl`, the inhibition of growth at 10 µM in the assay on K562 [1] is < 10%. As to `COc1ccc(NC(=O)COc2ccccc2C)c(C(N)=O)c1`, in the assay on K562 [1], the inhibition of growth at 10 µM turned out to be 40.1%.

Turning to `Cc1ccc(OCC(=O)Nc2ccc(Cl)cc2C(N)=O)cc1`, the inhibition of growth at 10 µM with K562 [1] was found to be 24.1%. On the same count and under the same terms, the value for `NC(=O)c1ccccc1NC(=O)COc1cccc(Cl)c1Cl` was < 10%; that for `COc1ccc(NC(=O)COc2ccc(C)cc2)c(C(N)=O)c1` was 48.1%. Take `Cc1ccc(NC(=O)COc2ccccc2C)c(C(N)=O)c1`: the inhibition of growth at 10 µM in the assay with K562 [1] turned out to be 45.6%.

On to `NC(=O)c1cc(I)ccc1NC(=O)COc1ccc(Cl)cc1Cl`, for which the IC50 in assay [2] came out at 33.8 µM; in the assay with K562 [4], 6.9 µM. Moreover, the “Ratio IC50” value with K562 [3] is 4.9. The inhibition of growth at 10 µM in the assay with K562 [1] came to 74.7%. The Activity in assay [5] is given as 87.28%. Turning to `NC(=O)c1ccccc1NC(=O)COc1ccccc1`, the IC50 is 523 µM in assay [2] and 8.9 µM in the assay on K562 [4]. In the assay with K562 [3], the “Ratio IC50” value came out at 58.76. Moreover, the inhibition of growth at 10 µM with K562 [1] came to 57.4%.

For the compound `Cc1ccc(OCC(=O)Nc2ccc(C)cc2C(N)=O)cc1`, in the assay on K562 [1], the inhibition of growth at 10 µM came out at 30.3%. On to `Cc1ccccc1OCC(=O)Nc1ccc(Cl)cc1C(N)=O`, for which the half-maximal inhibitory concentration (IC50) in assay [2] came to 27.3 µM; in the assay with K562 [4], 1.61 µM. Also, the “Ratio IC50” value in the assay with K562 [3] is 16.96. The inhibition of growth at 10 µM in the assay on K562 [1] amounted to 75.9%.

Take `NC(=O)c1cc(Cl)ccc1NC(=O)COc1ccc(Cl)cc1Cl`: the inhibition of growth at 10 µM with K562 [1] turned out to be 18.8%. `COc1cc(NC(=O)COc2cccc(Cl)c2Cl)c(C(N)=O)cc1OC`: the inhibition of growth at 10 µM in the assay with K562 [1] stood at 17.7%. The same measure, in the same setting: the value for `NC(=O)c1ccc(NC(=O)COc2ccccc2)cc1` was 23.7%. `Cc1ccc(NC(=O)COc2ccc(Cl)cc2Cl)c(C(N)=O)c1`: in the assay with K562 [1], the inhibition of growth at 10 µM was found to be 35.4%.
